{
  "source": "ChEMBL document CHEMBL1122426",
  "about": "“Radioiodine-labeled N,N-dimethyl-N'-(2-hydroxy-3-alkyl-5-iodobenzyl)-1,3-propanediamines for brain perfusion imaging” (J Med Chem, 1983)",
  "key": {"Rattus norvegicus [1]": {"organism": "Rattus norvegicus", "assay": "Effect of specific activity of compound on biodistribution in rats blood 1 hr after injection at the dose of 0.25 mg value expressed in average % dose per organ; value may range from 0.83 to 0.92", "type": "ADME, organism-based", "details": "in vivo"}, "Rattus norvegicus [2]": {"organism": "Rattus norvegicus", "assay": "Effect of specific activity of compound on biodistribution in rats blood 1 hr after injection at the dose of 2.5 mg value expressed in average % dose per organ; value may range from 0.58 to 0.71", "type": "ADME, organism-based", "details": "in vivo", "procedure,_shortened": "(§1)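 Rats received an intravenous injection of the I-125 labeled diamine with added unlabeled carrier (6.25, 2.5, 0.25 or 0.025 mg per dose). At 1 h, organs were counted. Percent dose per organ came from comparing tissue radioactivity with diluted aliquots of the injected dose. Values are the average and range of 3 rats. Brain/blood ratio was taken from % dose per gram, calculated using mean organ weights (brain 1.65 g; blood 18 g).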"}, "Rattus norvegicus [3]": {"system": "Rattus norvegicus", "assay": "Biodistribution of I-125 labeled compound in rat blood, 1 hr after intravenous injection. value expressed in average % dose per organ; value may range from 0.92 to 1.31", "type": "ADME, organism-based", "details": "in vivo"}, "Rattus norvegicus [4]": {"organism": "Rattus norvegicus", "assay": "Effect of specific activity of compound on biodistribution in rats brain after injection at the dose of 0.025 mg value expressed in average % dose per organ; value may range from 1.39 to 1.56", "type": "ADME, organism-based", "details": "in vivo", "procedure,_shortened": "as §1"}, "Rattus norvegicus [5]": {"organism": "Rattus norvegicus", "assay": "Effect of specific activity of compound on biodistribution in rats lungs 1 hr after injection at the dose of 6.25 mg value expressed in average % dose per organ; value may range from 2.70 to 7.70", "type": "ADME, organism-based, Lung", "details": "in vivo", "procedure,_shortened": "as §1"}, "Rattus norvegicus [6]": {"organism": "Rattus norvegicus", "assay": "Effect of specific activity of compound on biodistribution in rats muscle 1 hr after injection at the dose of 6.25 mg value expressed in average % dose per organ; value may range from 11.5 to 12.9", "type": "ADME, organism-based, Muscle tissue", "details": "in vivo", "procedure,_shortened": "as §1"}, "Rattus norvegicus [7]": {"organism": "Rattus norvegicus", "assay": "Effect of specific activity of compound on biodistribution in rats thyroid 1 hr after injection at the dose of 0.25 mg value expressed in average % dose per organ; value may range from 0.17 to 0.19", "type": "ADME, organism-based, Thyroid gland", "details": "in vivo", "procedure,_shortened": "as §1"}, "Rattus norvegicus [8]": {"system": "Rattus norvegicus", "assay": "Biodistribution of I-125 labeled compound in rat liver, 1 hr after intravenous injection. value expressed in average % dose per organ; value may range from 6.22 to 7.81", "type": "ADME, organism-based", "details": "in vivo"}, "Rattus norvegicus [9]": {"organism": "Rattus norvegicus", "assay": "Effect of specific activity of compound on biodistribution in rats thyroid 1 hr after injection at the dose of 6.25 mg value expressed in average % dose per organ; value may range from 0.09 to 0.11", "type": "ADME, organism-based, Thyroid gland", "details": "in vivo", "procedure,_shortened": "as §1"}, "Rattus norvegicus [10]": {"system": "Rattus norvegicus", "assay": "Biodistribution of I-125 labeled compound in rat liver, 2 min after intravenous injection. value expressed in average % dose per organ; value may range from 7.90 to 10.6", "type": "ADME, organism-based", "details": "in vivo"}, "Rattus norvegicus [11]": {"organism": "Rattus norvegicus", "assay": "Effect of specific activity of compound on biodistribution in rats blood 1 hr after injection at the dose of 0.025 mg value expressed in average % dose per organ; value may range from 0.84 to 0.99", "type": "ADME, organism-based", "details": "in vivo"}, "[12]": {"assay": "Biodistribution of […] in a monkey thyroid. 1 hr after intravenous injection. the value expressed in %dose/gram", "type": "ADME, organism-based, Thyroid gland", "details": "simiiformes, in vivo", "procedure,_shortened": "(§2)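 Monkey sedated with ketamine and anesthetized with nembutal, then given ~100 μCi [125I] label (~7 mCi/mg) intravenously. Killed 1 h later by nembutal overdose. Organs dissected, weighed and counted. % dose per organ found against diluted injected-dose aliquots; % dose per gram also reported; brain/blood from per-gram values. Single animal.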"}, "Rattus norvegicus [13]": {"system": "Rattus norvegicus", "assay": "Biodistribution of I-125 labeled compound in rat brain, 2 min after intravenous injection. value expressed in average % dose per organ; value may range from 1.71 to 1.95", "type": "ADME, organism-based", "details": "in vivo"}, "Rattus norvegicus [14]": {"organism": "Rattus norvegicus", "assay": "Effect of specific activity of compound on biodistribution in rats liver 1 hr after injection at the dose of 0.25 mg value expressed in average % dose per organ; value may range from 8.01 to 9.52", "type": "ADME, organism-based", "details": "in vivo", "procedure,_shortened": "as §1"}, "Rattus norvegicus [15]": {"organism": "Rattus norvegicus", "assay": "Effect of specific activity of compound on biodistribution in rats liver 1 hr after injection at the dose of 6.25 mg value expressed in average % dose per organ; value may range from 16.5 to 17.2", "type": "ADME, organism-based", "details": "in vivo", "procedure,_shortened": "as §1"}, "Rattus norvegicus [16]": {"organism": "Rattus norvegicus", "assay": "Effect of specific activity of compound on biodistribution in rats liver 1 hr after injection at the dose of 2.5 mg value expressed in average % dose per organ; value may range from 17.1 to 20.7", "type": "ADME, organism-based", "details": "in vivo", "procedure,_shortened": "as §1"}, "Rattus norvegicus [17]": {"organism": "Rattus norvegicus", "assay": "Distribution coefficient at pH 7.0 in rat", "type": "ADME, organism-based", "procedure,_shortened": "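Octanol/buffer partition: I-125 labeled diamine mixed with 3 g each of 1-octanol and 0.1 M phosphate buffer at pH 7.0 or 7.4, vortexed 3× 1 min, centrifuged 5 min. Two 0.5 g samples of each layer counted. Value is cpm/g octanol over cpm/g buffer, usually repeated three times.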"}, "Rattus norvegicus [18]": {"organism": "Rattus norvegicus", "assay": "Effect of specific activity of compound on biodistribution in rats thyroid 1 hr after injection at the dose of 2.5 mg value expressed in average % dose per organ; value may range from 0.12 to 0.14", "type": "ADME, organism-based, Thyroid gland", "details": "in vivo", "procedure,_shortened": "as §1"}, "[19]": {"assay": "The protein binding ability of compound was expressed in Percent free", "type": "ADME", "details": "read-out: % free", "procedure,_shortened": "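Binding to pooled human serum was measured by equilibrium dialysis. 0.4 mL serum and 0.4 mL 0.15 M phosphate buffer, pH 7.4, were separated by a membrane, and 0.025 μCi radiolabeled diamine was added on the buffer side. Cells were rotated at 37 °C for 18 h, and aliquots from both sides were weighed and counted. % free = buffer/serum radioactivity concentration ratio × 100. The membrane was also counted.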"}, "Rattus norvegicus [20]": {"organism": "Rattus norvegicus", "assay": "Effect of specific activity of compound on biodistribution in rats brain to blood ratio 1 hr after injection at the dose of 0.25 mg value expressed in % dose per gram ratio", "type": "ADME, organism-based", "procedure,_shortened": "as §1"}, "Rattus norvegicus [21]": {"organism": "Rattus norvegicus", "assay": "Effect of specific activity of compound on biodistribution in rats brain to blood ratio 1 hr after injection at the dose of 6.25 mg value expressed in % dose per gram ratio", "type": "ADME, organism-based", "procedure,_shortened": "as §1"}, "Rattus norvegicus [22]": {"system": "Rattus norvegicus", "assay": "Biodistribution of I-125 labeled compound in rat lungs, 1 hr after intravenous injection. value expressed in average % dose per organ; value may range from 10.6 to 15.1", "type": "ADME, organism-based, Lung", "details": "in vivo"}, "Rattus norvegicus [23]": {"system": "Rattus norvegicus", "assay": "Biodistribution of I-125 labeled compound in rat lungs, 2 min after intravenous injection. value expressed in average % dose per organ; value may range from 15.7 to 18.7", "type": "ADME, organism-based, Lung", "details": "in vivo"}, "Rattus norvegicus [24]": {"system": "Rattus norvegicus", "assay": "Biodistribution of I-125 labeled compound in rat muscle, 1 hr after intravenous injection. value expressed in average % dose per organ; value may range from 8.99 to 14.4", "type": "ADME, organism-based, Muscle tissue", "details": "in vivo"}, "[25]": {"assay": "Biodistribution of […] compound in a monkey blood. 1 hr after intravenous injection. the value expressed in%dose/organ", "type": "ADME, organism-based", "details": "simiiformes, in vivo", "procedure,_shortened": "as §2"}, "[26]": {"assay": "Biodistribution of [125I]- compound in a monkey lungs.1h after intravenous injection. the value expressed in %dose/gram", "details": "simiiformes, in vivo"}, "[27]": {"assay": "Biodistribution of [125I]- compound in a monkey bone. 1 hr after intravenous injection. the value expressed in %dose/gram", "details": "simiiformes, in vivo"}, "[28]": {"assay": "Biodistribution of [125I]- compound in a monkey brain. 1 hr after intravenous injection. the value expressed in %dose/gram", "details": "simiiformes, in vivo"}, "[29]": {"assay": "Biodistribution of [125I]- compound in a monkey kidneys. 1 hr after intravenous injection. the value expressed in%dose/organ", "details": "simiiformes, in vivo"}, "[30]": {"assay": "Biodistribution of [125I]- compound in a monkey brain to blood ratio 1 hr after intravenous injection. the value expressed in %dose/gram", "details": "simiiformes, in vivo"}},
  "data": [
    {"molecule": "Cc1cc(I)cc(CNCCCN(C)C)c1O", "values": [
      {"measurement": "Average dose per organ", "setting": "Rattus norvegicus [1]", "value": 0.88, "unit": "%"},
      {"measurement": "Average dose per organ", "setting": "Rattus norvegicus [2]", "value": 0.65, "unit": "%"},
      {"measurement": "Average dose per organ", "setting": "Rattus norvegicus [3]", "value": 1.1, "unit": "%"},
      {"measurement": "Average dose per organ", "setting": "Rattus norvegicus [4]", "value": 1.47, "unit": "%"},
      {"measurement": "Average dose per organ", "setting": "Rattus norvegicus [5]", "value": 4.5, "unit": "%"},
      {"measurement": "Average dose per organ", "setting": "Rattus norvegicus [6]", "value": 12.3, "unit": "%"},
      {"measurement": "Average dose per organ", "setting": "Rattus norvegicus [7]", "value": 0.17, "unit": "%"},
      {"measurement": "Average dose per organ", "setting": "Rattus norvegicus [8]", "value": 7.14, "unit": "%"},
      {"measurement": "Average dose per organ", "setting": "Rattus norvegicus [9]", "value": 0.1, "unit": "%"},
      {"measurement": "Average dose per organ", "setting": "Rattus norvegicus [10]", "value": 9.51, "unit": "%"},
      {"measurement": "Average dose per organ", "setting": "Rattus norvegicus [11]", "value": 0.91, "unit": "%"},
      {"measurement": "Dose/g", "setting": "[12]", "value": 0.039, "unit": "%"},
      {"measurement": "Average dose per organ", "setting": "Rattus norvegicus [13]", "value": 1.8, "unit": "%"},
      {"measurement": "Average dose per organ", "setting": "Rattus norvegicus [14]", "value": 8.54, "unit": "%"},
      {"measurement": "Average dose per organ", "setting": "Rattus norvegicus [15]", "value": 16.7, "unit": "%"},
      {"measurement": "Average dose per organ", "setting": "Rattus norvegicus [16]", "value": 18.9, "unit": "%"},
      {"measurement": "Distribution coefficient", "setting": "Rattus norvegicus [17]", "value": 3.39},
      {"measurement": "Average dose per organ", "setting": "Rattus norvegicus [18]", "value": 0.13, "unit": "%"},
      {"measurement": "fraction unbound", "setting": "[19]", "value": 0.483},
      {"measurement": "Ratio", "setting": "Rattus norvegicus [20]", "value": 22.8, "unit": "%"},
      {"measurement": "Ratio", "setting": "Rattus norvegicus [21]", "value": 43, "unit": "%"},
      {"measurement": "Average dose per organ", "setting": "Rattus norvegicus [22]", "value": 11.7, "unit": "%"},
      {"measurement": "Average dose per organ", "setting": "Rattus norvegicus [23]", "value": 16.9, "unit": "%"},
      {"measurement": "Average dose per organ", "setting": "Rattus norvegicus [24]", "value": 11.9, "unit": "%"},
      {"measurement": "Dose per organ", "setting": "[25]", "value": 1.23, "unit": "%"},
      {"measurement": "Dose/g", "setting": "[26]", "value": 1.05, "unit": "%"},
      {"measurement": "Dose/g", "setting": "[27]", "value": 0.00168, "unit": "%"},
      {"measurement": "Dose/g", "setting": "[28]", "value": 0.0349, "unit": "%"},
      {"measurement": "Dose per organ", "setting": "[29]", "value": 16.1, "unit": "%"},
      {"measurement": "Ratio", "setting": "[30]", "value": 17.5}
    ]}
  ]
}
